In ChEMBL document CHEMBL5653611, “A combination of H2A.Z and H4 acetylation recruits Brd2 to chromatin during transcriptional activation” (PLoS Genet, 2012):
Active and inactive are the calls of the source.

Assays:
LNCaP [1] = assay: Effect on human LNCaP cells assessed as decrease in PSA mRNA expression pretreated with compound for 24 hrs followed by androgen stimulation for 24 hrs by RT-qPCR analysis; assay type: functional, cell-based; conditions: dose 125-500 nM
In short: (§1)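 LNCaP cells grown 72 hrs in phenol-red-free RPMI with 5% charcoal-stripped FBS, pretreated with compound, then stimulated with 10 nM DHT (ethanol vehicle for controls). Transcript levels measured by RT-qPCR.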

LNCaP [2] = assay: Antiproliferative activity against human LNCaP cells for 24 hrs by MTS assay; assay type: functional, cell-based; conditions: dose 125-500 nM
In short: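 LNCaP cells seeded in 96-well plates and grown 24 hrs, then exposed to a range of concentrations (DMSO vehicle control) for 24 hrs. MTS reagent added and absorbance read at 490 nm.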

LNCaP [3] = assay: Inhibition of Brd2-PSA protein-protein interaction in DHT stimulated human LNCaP cells at 125 to 250 nM measured for 60 mins by ChIP analysis; assay type: cell-based; conditions: dose 125-250 nM
In short: (§2)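 LNCaP cells held 72 hrs in phenol-red-free RPMI with 5% charcoal-stripped FBS, pretreated with compound, then stimulated with 10 nM DHT (ethanol control). Brd2 occupancy at enhancer and promoter regions measured by ChIP 60 min after stimulation.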

LNCaP [4] = assay: Inhibition of Brd2-KLK2 protein-protein interaction in DHT stimulated human LNCaP cells at 125 to 250 nM measured for 60 mins by ChIP analysis; assay type: cell-based; conditions: dose 125-250 nM; in short: as §2
LNCaP [5] = assay: Effect on human LNCaP cells assessed as decrease in KLK2 mRNA expression pretreated with compound for 24 hrs followed by androgen stimulation for 24 hrs by RT-qPCR analysis; assay type: functional, cell-based; conditions: dose 125-500 nM; in short: as §1
LNCaP [6] = assay: Effect on DHT stimulated human LNCaP cells assessed as decrease in histone acetylation at 125 to 250 nM measured for 60 mins by ChIP analysis; assay type: functional, cell-based; conditions: dose 125-250 nM
LNCaP [7] = assay: Inhibition of Brd2-H2A.Z protein-protein interaction in human LNCaP cells at 125 to 250 nM by Western blotting analysis; assay type: cell-based; conditions: dose 125-250 nM
HEK-293T [8] = assay: Effect on human 293T cells assessed as increase in histone acetylation at 200 nM for 2 hrs by Western blotting analysis; assay type: functional, cell-based
In short: (§3)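 293T cells transfected with Flag-H2A.Z or Flag-H2A (for line 5, co-transfected with YFP-Brd2), treated with 200 nM for 2 hrs (DMSO vehicle) before harvest. Read-out by Western blot of input and of Flag IP of MNase-digested mononucleosomes, overnight at 4°C on M2-agarose.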

HEK293T = assay: Binding affinity to Brd2-H2A.Z protein-protein interaction in human 293T cells at 200 nM for 2 hrs by Western blotting analysis; assay type: cell-based; in short: as §3
HEK-293T [9] = assay: Effect on human 293T cells expressing YFP-Brd2 assessed as increase in protein immunoprecipitated cells at 200 nM for 2 hrs; assay type: functional, cell-based; in short: as §3

Cc1sc2c(c1C)C(c1ccc(Cl)cc1)=N[C@@H](CC(=O)OC(C)(C)C)c1nnc(C)n1-2
active: Activity (LNCaP [1]) Dose-Dependent Effect | Activity (LNCaP [2]) Dose-Dependent Effect | inhibition (LNCaP [3]) | inhibition (LNCaP [4]) | Activity (LNCaP [5]) Dose-Dependent Effect | Activity (LNCaP [6]) | inhibition (LNCaP [7])

CC(/C=C/C(=O)NO)=C\[C@@H](C)C(=O)c1ccc(N(C)C)cc1
active: Activity (HEK-293T [8]) | Activity (HEK293T) | Activity (HEK-293T [9])
